These results are taken from ChEMBL document CHEMBL1154329, “Structure and cytotoxicity of arnamial and related fungal sesquiterpene aryl esters” (J Nat Prod, 2009).

As usually defined, the pIC50 is the negative decadic logarithm of the IC50, by convention in mol/L. Low readings indicate a large IC50, high ones a small IC50.

For experiment [1], the system named is HCT-116. Nature of the experiment: Cytotoxicity against human HCT116 cells at <=100 uM after 48 hrs by MTT assay. The experiment is classed as functional, cell-based. The method, boiled down: (§1)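 All four lines kept in RPMI 1640 with 10% FBS, 1% GlutaMAX, penicillin/streptomycin. Cells seeded at (2.5-5.0) × 10^4 per well and held overnight at 37 °C. Compounds added as 2-fold DMSO dilutions, top final concentration 100 µM, 0.5% DMSO final. Triplicates, 48 h, 37 °C, 5% CO2. MTT 1 mg/mL added for 3 h. IC50 is the mean of three replicate experiments.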

Experiment [2] relates to MCF7. Nature of the experiment: Cytotoxicity against human MCF7 cells at <=100 uM after 48 hrs by MTT assay. Type of experiment: functional, cell-based. The method, boiled down: as §1
On the technique in general: Tetrazolium assays rely on reduction of a dye to a coloured formazan, in cell work by metabolically active cells.

Experiment [3] has as its system Jurkat. Nature of the experiment: Cytotoxicity against human Jurkat T cells at <=100 uM after 48 hrs by MTT assay. Type of experiment: functional, cell-based. The method in brief: as §1
The subject of experiment [4] is CCRF-CEM. Nature of the experiment: Cytotoxicity against human CCRF-CEM cells at <=100 uM after 48 hrs by MTT assay. Type of experiment: functional, cell-based. The method, boiled down: as §1
Experiment [5] has as its system Jurkat. Nature of the experiment: Cytotoxicity against human Jurkat T cells after 48 hrs by MTT assay. The experiment is classed as functional, cell-based. The method, boiled down:
as §1

For experiment [6], the system named is HCT-116. Nature of the experiment: Cytotoxicity against human HCT116 cells after 48 hrs by MTT assay. The experiment is classed as functional, cell-based. Particulars: HCT-116, 48 h. The method in brief:
as §1

Experiment [7] has as its system MCF7. Briefly: Cytotoxicity against human MCF7 cells after 48 hrs by MTT assay. The experiment is classed as functional, cell-based. Conditions: MCF7, 48 h. The method, boiled down: as §1
Experiment [8] relates to CCRF-CEM. Nature of the experiment: Cytotoxicity against human CCRF-CEM cells after 48 hrs by MTT assay. The experiment is classed as functional, cell-based. The method, boiled down: as §1
Experiment [9] concerns Jurkat. Briefly: Induction of apoptosis in human Jurkat T cells assessed as activation of caspase3 at 10 uM after 6 hrs relative to control. The experiment is classed as functional. The method in brief:
(§2)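 Jurkat T cells at 1 × 10^6 cells/mL treated for 6 h, then centrifuged at 4 °C, washed and homogenized. Caspase-3 activity read with DEVD-AMC substrate at 200 nM. Rate of fluorescence increase normalized to Bradford protein, expressed as fold over untreated cells. Three independent experiments.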

In experiment [10] the test system is Jurkat. Briefly: Induction of apoptosis in human Jurkat T cells assessed as increase in DNA fragmentation at 10 uM after 6 hrs by ELISA relative to control. Type of experiment: functional. The method, boiled down: (§3)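 Jurkat T cells at 1 × 10^6 cells/mL exposed for 6 h. DNA fragmentation measured as histone-DNA complexes by histone ELISA and expressed as fold increase over untreated cells.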

For experiment [11], the system named is Jurkat. Briefly: Induction of apoptosis in human Jurkat T cells assessed as activation of caspase3 at 0.3 uM after 6 hrs relative to control. The experiment is classed as functional. The method in brief:
as §2

Experiment [12] has as its system Jurkat. Nature of the experiment: Induction of apoptosis in human Jurkat T cells assessed as increase in DNA fragmentation at 0.33 uM after 6 hrs by ELISA relative to control. Type of experiment: functional. The method in brief:
as §3
For orientation: An ELISA detects its analyte on a solid surface through an enzyme-linked reagent.

Structures are written as SMILES. pIC50: −log10 of the molar value. Active and inactive are the calls of the source. The calls are words filed in the database; no cut-off is given here. Starred links: 1 amine or outer side, 2 acyl side, 3 side chain; linkers in the order of their positions; H or OH if unused. Positions of bridges follow the written chain, without caps; N, C: chain ends. Non-standard residues stand in square brackets, D forms with d. Residues, ends and D or L forms follow the SMILES beside them. Chains are numbered I, II in the order given. Actinocin(1to9) = Cc1c2oc3c(C)ccc(C(=O)[*:2])c3nc-2c(C(=O)[*:1])c(N)c1=O; NMeV = CN[C@H](C(=O)O)C(C)C; Sar = CNCC(=O)O A value given as a limit tells only on which side of the number the result lay.

As to `COc1cc(C)c(C(=O)O[C@@H]2C[C@]3(C)[C@H]4[C@@H](O)C(C)(C)C[C@@]4(O)C=C(CO)[C@]23O)c(O)c1`, the outcome in experiment [1], in [2], in experiment [3] and in experiment [4] was inactive.

As to `Cc1cc(O)cc(O)c1C(=O)O[C@@H]1C[C@]2(C)[C@@H]3[C@H](C=C(C=O)[C@]12O)CC(C)(C)[C@@H]3O`, the pIC50 in experiment [5] was 4.06; in experiment [6], less than 4.00; in [7], less than 4.00; in [8], 4.20.

Regarding `Cc1cc(O)cc(O)c1C(=O)O[C@@H]1C[C@]2(C)[C@H]3[C@@H](O)C(C)(C)C[C@@]3(O)C=C(CO)[C@]12O`, the result in experiment [1], in [2], in experiment [3] and in [4] was inactive.

In the case of `COc1cc(C)c(C(=O)O)c(O)c1`, the outcome in experiment [1], in [2], in [3] and in [4] was inactive.

Turning to `COc1cc(O)c(C(=O)O[C@@H]2C[C@@]3(C)C2=C(C=O)[C@@H](O)[C@@H]2CC(C)(C)C[C@@H]23)c(C)c1Cl` [ARNAMIAL], the negative logarithm of the IC50 (pIC50) was 5.41 in [5], 4.97 in [6], 4.81 in [7] and 5.05 in [8]. Moreover, the results for the “fold change (FC)” value in experiment [9] and in experiment [10] were 18.1 and 4.5, respectively.

Consider `COc1cc(O)c(C(=O)O[C@@H]2C[C@]3(C)[C@H]4[C@@H](O)C(C)(C)C[C@@]4(O)C=C(CO)[C@]23O)c(C)c1Cl` [MELLEOLIDE D], for which the pIC50 was less than 4.00 in experiment [5], less than 4.00 in experiment [6], less than 4.00 in experiment [7] and 4.21 in [8].

In the case of `Cc1cc(O)cc(O)c1C(=O)O`, the outcome in [1], in experiment [2], in experiment [3] and in experiment [4] was inactive.

As to `COc1cc(O)c(C(=O)O[C@@H]2C[C@]3(C)[C@H]4[C@@H](O)C(C)(C)C[C@@]4(O)C=C(C=O)[C@]23O)c(C)c1Cl` [MELLEDONAL C], the negative-log IC50 (pIC50) in experiment [5] was 4.23; in [6], less than 4.00; in experiment [7] it was less than 4.00; in experiment [8] it was 4.83.

For the compound `Cc1cc(O)cc(O)c1C(=O)O[C@@H]1C[C@]2(C)[C@H]3[C@@H](O)C(C)(C)C[C@@]3(O)C=C(C=O)[C@]12O`, the result in experiment [1], in experiment [2], in [3] and in experiment [4] was inactive.

In the case of `Cc1c2oc3c(C)ccc(C(=O)N[C@@H]4C(=O)N[C@H](C(C)C)C(=O)N5CCC[C@H]5C(=O)N(C)CC(=O)N(C)[C@@H](C(C)C)C(=O)O[C@@H]4C)c3nc-2c(C(=O)N[C@@H]2C(=O)N[C@H](C(C)C)C(=O)N3CCC[C@H]3C(=O)N(C)CC(=O)N(C)[C@@H](C(C)C)C(=O)O[C@@H]2C)c(N)c1=O` [DACTINOMYCIN] (I: T[dV]P[Sar][NMeV] / II: T[dV]P[Sar][NMeV]; ester I:1-I:C, II:1-II:C; linker I:N-II:N via Actinocin(1to9)), the “fold change (FC)” value in experiment [11] came out at 5.7; in experiment [12], 4.3.
